TbHK1 inh: Trypanosoma brucei hexokinase 1 inhibitors, primary screen, biochemical, G6PDH-coupled NADH absorbance, MLSCN library; hexokinase 1 [Trypanosoma brucei]; recombinant TbHK1, G6PDH-coupled NADH A340; inhibition, % at 10 µM; 220,000 tested, 0.11% active; AID 1430, 2008;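 active = inhibition of 50% or more in the single-dose primary screen; inactive = inhibition below 50%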
Hsp70 act: Hsp70 transcriptional activators, primary screen, cell-based, HeLa, Hsp70 promoter luciferase, luminescence, 10 µM | HeLa Hsp70 promoter luciferase reporter; scaled: vehicle 0, proteasome-inhibitor control 100% | activation, % at 10 µM | 200,000 tested, 0.04% active | AID 1203, 2008;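 active = activation above the mean across all tested compounds plus 3 SD, cutoff set per campaign, cut at about 5.5% in these data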
HSF1 inhib: HSF1 inhibitors in luciferase reporter cells, primary screen, cell-based, NIH3T3, luminescence. NIH3T3-HGL HSE-luciferase, MG132-induced, luminescence 8 h; active compounds read low. activity change, negative = inhibition, % at 7.5 µM (by protocol). 300,000 tested, 0.77% active. AID 2098, 2009;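 active = more than half of replicate wells show activity change below -50%, luminescence cut by over half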;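 also: luciferase reports HSF-1 transcriptional activity via heat shock element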
HSP90 refold inh: HSP90 inhibitors, primary screen, cell lysate, luminescence; Rabbit reticulocyte lysate, luciferase refolding luminescence, 3 h; inhibition, % at 5.6 µM; 290,000 tested, 0.91% active; AID 1789, 2009;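 active = inhibition above the screen-wide mean plus 3 SD, computed separately per campaign, cut at about 16% in these data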;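 also: inhibitors lower the luminescence because luciferase stays unfolded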
HKDC1 inh: HKDC1 hexokinase inhibitors, primary screen, biochemical, fluorescence, uHTS; recombinant HKDC1, G6PDH/diaphorase resazurin coupled fluorescence; inhibition, % at 20 µM; 340,000 tested, 0.16% active;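 active = inhibition above about 35% when tested at 20 µM, limit read from the data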
Target sequence (Q2TB90 whole entry, looked up): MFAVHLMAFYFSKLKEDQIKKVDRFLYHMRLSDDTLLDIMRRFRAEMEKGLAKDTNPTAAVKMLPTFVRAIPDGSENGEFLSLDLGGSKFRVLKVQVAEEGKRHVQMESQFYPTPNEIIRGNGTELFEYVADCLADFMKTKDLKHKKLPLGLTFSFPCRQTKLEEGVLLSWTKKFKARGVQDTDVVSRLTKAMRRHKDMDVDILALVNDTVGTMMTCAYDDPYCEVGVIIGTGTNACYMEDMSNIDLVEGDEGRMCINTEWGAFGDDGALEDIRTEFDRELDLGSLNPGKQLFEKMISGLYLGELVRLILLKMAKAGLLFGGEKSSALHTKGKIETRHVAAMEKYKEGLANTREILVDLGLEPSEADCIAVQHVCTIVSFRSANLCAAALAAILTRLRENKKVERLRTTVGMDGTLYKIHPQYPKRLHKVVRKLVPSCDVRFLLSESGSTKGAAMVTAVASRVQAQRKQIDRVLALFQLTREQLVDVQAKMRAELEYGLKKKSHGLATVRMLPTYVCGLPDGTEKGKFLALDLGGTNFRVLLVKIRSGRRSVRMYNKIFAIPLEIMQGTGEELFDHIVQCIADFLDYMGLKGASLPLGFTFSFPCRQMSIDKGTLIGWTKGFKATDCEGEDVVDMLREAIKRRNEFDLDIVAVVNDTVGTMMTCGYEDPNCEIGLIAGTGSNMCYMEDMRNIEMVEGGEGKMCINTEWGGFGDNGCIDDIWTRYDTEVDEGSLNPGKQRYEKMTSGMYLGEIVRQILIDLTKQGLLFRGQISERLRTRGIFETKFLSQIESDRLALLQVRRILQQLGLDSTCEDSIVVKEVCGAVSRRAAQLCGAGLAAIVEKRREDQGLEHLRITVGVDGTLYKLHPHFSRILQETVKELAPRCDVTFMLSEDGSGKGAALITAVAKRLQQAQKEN
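test system = in-house recombinant HK5 (HKDC1) enzyme | amount = HKDC1 at 5 µg/mL | control set = DMSO-enzyme wells negative, buffer-substituted wells positive | compound = one dose of 20 µM, 1% DMSO | schedule = reaction time 90 min, room temperature, protected from light | technique = resorufin fluorescence at 613 nm | reagent = glucose with 1 mM ATP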
HSF-1 act: HSF-1 activators, primary screen, NIH3T3-HGL cells, MG132 stress, luminescence, single point; NIH3T3-HGL HSF-1 luciferase reporter, 8 h; 100% = twice DMSO control signal; activation, % at 9 µM; 300,000 tested, 1.7% active;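 active = mean replicate activation of at least 50% with a set share of replicates each reaching 50%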
HSP90 confirm: HSP90 inhibitors, confirmation, cell lysate, luminescence. shares compounds with HSP90 refold inh. rabbit reticulocyte lysate, luciferase refolding luminescence, 3 h. inhibition, % at 5.9 µM. 2,300 tested, 64% active; in the data active = inhibition above about 18%
luciferase ctr: firefly luciferase inhibitors, HSP90 counter-screen, confirmation, artefact control for HSP90 inhibitor project, biochemical, luminescence, triplicate | shares compounds with HSP90 refold inh | purified native firefly luciferase | inhibition, % at 5.9 µM | 2,300 tested, 48% active | AID 1847, 2009;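 active = inhibition above the mean inhibition of all tested sample wells plus 3 SD, cut at about 10% in these data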
Numbers stand for hits; 0 = inactive; ? = inconclusive; - = no result shown. An excerpt weighted towards active compounds, which were near 3.1% of everything screened.

SMILES | TbHK1 inh | Hsp70 act | HSF1 inhib | HSP90 refold inh | HKDC1 inh | HSF-1 act | HSP90 confirm | luciferase ctr
CC(SC1=NCCN1S(=O)(=O)c1ccccc1)c1ccccc1 (configuration not stated) | - | - | 0 | 0 | 0 | 0 | - | -
Cc1csc(NC(=O)c2cnc3ccccc3n2)n1 | - | - | 0 | 43 | 0 | 0 | 53 | 40
O=C(Nc1cccc(-c2cn3c(n2)SCC3)c1)c1ccc2ccccc2n1 | 0 | 0 | 0 | 50.4 | 0 | 0 | 30.8 | 0
Cc1cc(C)nc(Nc2n[nH]c(-c3ccc(N)cc3)n2)n1 | 0 | 0 | 0 | 0 | 0 | 0 | - | -
CN(C)c1ccc(-c2nc3cc(N)ccc3o2)cc1 | - | - | 0 | 29.5 | 0 | 0 | 55.0 | 51.5
Cc1ccc(C(=O)N2CCC(C(=O)NC3CCCC3)CC2)cc1 | - | - | 0 | 0 | 0 | 0 | - | -
Nc1ccc(-c2nc3cc(N)ccc3o2)cc1 | - | - | 0 | 0 | 0 | 0 | - | -
CN1CCN(C(=O)c2ccc(OCCOc3ccccc3)cc2)CC1 | - | - | 0 | 0 | 0 | 0 | - | -
COc1ccc(-c2cn3ccccc3n2)cc1OC | 0 | 0 | 0 | 0 | 0 | 0 | - | -
Cc1ccc(S(=O)(=O)N2CCCCC2)cc1C(=O)NCCC1=CCCCC1 | - | - | 0 | - | 0 | 0 | - | -
CC(C)(C)c1ccc(C(=O)Nc2cccc3c(=O)[nH][nH]c(=O)c23)cc1 | 0 | 0 | -61.4 | 46.6 | 0 | 0 | 62.5 | 20.8
O=C(NCCc1ccccn1)c1nc(Cn2ccc([N+](=O)[O-])n2)no1 | - | - | 0 | 0 | 0 | 0 | - | -
Cc1ccc2nc(-c3ccccc3N)[nH]c2c1 | 0 | 0 | 0 | 21.5 | 0 | 0 | 38.6 | 33.2
CCOC(=O)c1csc(NC(=O)c2ccc(OCC)cc2)n1 | 0 | 0 | 0 | 41.6 | 0 | 0 | 75.0 | 0
Cc1ccc(O)c(C2=NCCNC(C(F)(F)F)=C2)c1 | 0 | 0 | 0 | 0 | 0 | 0 | - | -
Cc1c(CC(=O)N[C@H](C(=O)O)C(C)C)c(=O)oc2cc3c(cc12)CCC(C)(C)O3 | - | - | 0 | 27 | 0 | 0 | 35 | 14
CN(CC(=O)Nc1ccccc1Cl)C(=O)Cn1cc(C(F)(F)F)ccc1=O | - | - | - | - | 0 | - | - | -
CCCN1C(=O)C(NC(C)=O)c2ccccc21 (configuration not stated) | 0 | 0 | 0 | 0 | 0 | 0 | - | -
O=C(CCN1C(=O)c2ccccc2S1(=O)=O)N1CCN(c2cccc(Cl)c2)CC1 | - | - | 0 | - | 0 | 0 | - | -
c1ccc(OCCSc2nnc3sc4ccccc4n23)cc1 | 0 | 0 | 0 | 45 | 0 | 0 | 76 | 74
Cc1ccc(C)c(-n2c3nc(=O)n(C)c(=O)c-3cc3ccccc32)c1 | 0 | - | 0 | 0 | 0 | 0 | - | -
Cc1ccccc1-c1nc(-c2ccccn2)no1 | 0 | 0 | ? | 46.3 | 0 | 0 | 85.7 | 81.9
CCCCN(C)S(=O)(=O)c1c(C)[nH]c(=O)[nH]c1=O | 0 | 0 | 0 | 25 | 0 | 0 | 0 | 0
O=C(/C=C/c1c(Cl)cccc1Cl)Nc1ccncc1 | 0 | 0 | 0 | 0 | 0 | ? | - | -
COc1ccc2cc(C(=O)N/N=C/c3sc4ccccc4c3O)ccc2c1 | 0 | 0 | 0 | 17.5 | 0 | 0 | 0 | 0
SMILES | TbHK1 inh | Hsp70 act | HSF1 inhib | HSP90 refold inh | HKDC1 inh | HSF-1 act | HSP90 confirm | luciferase ctr
CSc1ncccc1C(=O)OCc1ccc(COC(=O)c2cccnc2SC)cc1 | 0 | 0 | - | 0 | - | - | - | -
CCOc1ccc(NC(=O)N2CCC(c3nc4ccccc4[nH]3)CC2)cc1 | 0 | 0 | - | 25 | 0 | - | 0 | 0
O=C(CNC(=O)c1cccc(F)c1)OCCOc1cccc(Cl)c1 | - | - | 0 | - | 0 | 0 | - | -
CCc1ccc(NC(=O)c2cnn3ccccc23)cc1 | 0 | 0 | 0 | 65 | 0 | 0 | 78 | 71
COc1ccc(-c2c(C)nc3c(-c4ccc(F)cc4)cnn3c2N)cc1 | - | - | 0 | 17 | 0 | 0 | 16 | 11
Cc1ccc(/C=C2/CCc3c([nH]c4ccccc34)C2=O)cc1 | 0 | 0 | 0 | 0 | 0 | 0 | - | -
O=C(Nc1ccc(N2CCOCC2)cc1)c1cnsn1 | 0 | 0 | 0 | 71 | 0 | 0 | 83 | 76
O=C(Nc1nccs1)c1cc2c(s1)CCCCC2 | 0 | 0 | 0 | 58.6 | 0 | 0 | 86.3 | 81.4
O=C(Nc1ccc(F)cc1)c1ccc(C(=O)N2CCCC(O)C2)cc1 (configuration not stated) | - | - | 0 | - | 0 | 0 | - | -
O=C(O)c1cccc(-c2nc3ccccc3[nH]2)c1 | 0 | 0 | 0 | 72.7 | 0 | 0 | 80.2 | 60.1
CN(C)CCCN(C(=O)CCS(=O)(=O)c1ccccc1)c1nc2cc3c(cc2s1)OCO3 | - | - | 0 | 0 | 0 | 0 | - | -
O=[N+]([O-])/C=C/c1c(OCc2ccccc2)ccc2ccccc12 | 0 | 0 | 0 | 0 | - | 0 | - | -
Cc1ccc(-c2nnc(Nc3ccccc3)o2)cc1 | 0 | 0 | 0 | 36.2 | 0 | 0 | 80.8 | 71.5
CN(C)CCCN(C(=O)CCSc1ccccc1)c1nc2cc3c(cc2s1)OCO3 | 0 | 0 | 0 | 56.9 | 0 | 0 | 0 | 0
Cc1c(C(=O)N/N=C/c2cccnc2)nnn1-c1nonc1N | - | - | 0 | 0 | 0 | 0 | - | -
Cc1ccc2nc(-c3ccccn3)[nH]c2c1 | - | - | 0 | 46.3 | 0 | 0 | 60.8 | 51.2
COc1ccc(C(=O)Cn2c(C)nc([N+](=O)[O-])c2Br)cc1 | 0 | - | 0 | 22.4 | 0 | 172.2 | 0 | 0
CCN(c1ccccc1)c1cc2ccccc2c(=O)[nH]1 | - | - | 0 | 41.1 | 0 | 0 | 0 | 0
Cc1ccc(NCC(=O)c2ccc(C)cc2)cc1 | - | - | 0 | 22.4 | 0 | 0 | 0 | 0
CC(OC(=O)C1CCCCC1)C(=O)Nc1ccc(S(N)(=O)=O)cc1 (configuration not stated) | - | - | - | - | 0 | - | - | -
CC(C)(C)C(=O)NCc1ccc(C(=O)CSc2nnc(-c3ccncc3)n2C2CC2)s1 | - | - | - | - | 0 | - | - | -
COc1ccccc1C1c2[nH]c3ccccc3c2C[C@H]2C(=O)N(C3CCN(Cc4ccccc4)CC3)CC(=O)N12 (some centres not stated) | - | - | 0 | 0 | 0 | 0 | - | -

Screening data: PubChem BioAssay, several laboratories
